Data published in article PMC10209341 (Heliyon, 2023).
Read-outs that look alike come from different tables or passages of the source.

Legend:
HCT116 cells = experiment: Rescue of Lenvatinib-induced pyroptosis in pretreated HCT116 cells; format: cell-based; conditions: then stimulated with Lenvatinib
HCT116 xenograft [1] = experiment: HCT116 xenograft, initial tumor model; format: in vivo, Balb/c nude mice
Outline: (§1)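 Female Balb/c nude mice, 6–8 weeks old. HCT116 cells (5 × 10^6 in 100 μL PBS) injected s.c. into the right flank. All given orally once daily. Tumour volume (0.5 × a × b²) measured every three days.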

Hep3B2.1-7 xenograft = experiment: Hep3B2.1-7 hepatoma xenograft model; format: in vivo, Balb/c nude mice; conditions: Hep3B2.1-7 model; for growth inhibition rate: terminated day 15
Outline: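 Female Balb/c nude mice, 6–8 weeks old, carrying s.c. Hep3B2.1-7 xenografts. Tumours established as for the HCT116 initial model (~150 mm3). Tumour volume (0.5 × a × b²) measured every three days and body weight monitored. At the end, mice sacrificed under anaesthesia and major organs taken for H&E.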

LO2 cells [2] = experiment: MTT assay in normal liver cells LO2; format: cell-based; conditions: Homo sapiens, L02, 72 h, read-out: IC50, viability of normal liver cells LO2
LO2 cells [3] = experiment: Microscopy imaging of cell morphology; format: cell-based; conditions: 48 h
Outline: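 LO2 cells exposed 48 h to test compound or reference drug and imaged by microscopy. Scored features were apoptotic bodies and ballooned cell membranes typical of pyroptosis.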

Sub-acute toxicity study = format: in vivo, C57BL/6 mice; conditions: for body weight / deaths during the study: 25 days; for deaths during the study: female C57BL/6 mice
Outline: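 Female C57BL/6 mice dosed orally for 25 days with vehicle, test compound 100 mg/kg or reference drug 40 mg/kg. Body weight and survival followed. Livers imaged and H&E stained. Plasma BUN, CREA, GLB, UREAL, ALP, AST and ALT measured (n = 3).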

[4] = system: HCT116, HepG2 and Hep3B2.1-7 cells; experiment: Cellular ROS level by flow cytometry; format: cell-based; conditions: 48 h, DCFH-DA
Outline: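 Cells seeded at 3 × 10^4 per well in 6-well plates and grown 24 h, then exposed 48 h to graded concentrations of test compound or reference drug. Intracellular ROS stained with DCFH-DA (ROS assay kit), read by flow cytometry and quantified. DCFH-DA-stained HCT116 cells were also viewed by inverted fluorescence microscopy.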

[5] = system: N-GSDME and cleaved-caspase3 in HCT116, Hep3B2.1-7 and HepG2 cells; experiment: Western blot of pyroptosis-related proteins; format: cell-based; conditions: 48 h
Outline: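 HCT116, Hep3B2.1-7 and HepG2 cells treated 48 h with graded concentrations of test compound or reference drug, then lysed in RIPA. 100 μg protein run on 10% SDS-PAGE and blotted to nitrocellulose. Probed for GSDME, N-GSDME, caspase-3 and cleaved caspase-3, with ECL detection. Bands quantified as ratio to GAPDH; three independent experiments.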

HCT116 xenograft [6] = experiment: HCT116 xenograft, medium-term tumor model; format: in vivo, Balb/c nude mice; conditions: for tumor inhibitory rate: medium-term HCT116 model
Outline: as §1

HepG2 xenograft = experiment: HepG2 hepatoma xenograft model; format: in vivo, Balb/c nude mice
Outline: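 Female Balb/c nude mice, 6–8 weeks old, carrying s.c. HepG2 xenografts. Tumours established as for the HCT116 initial model (~150 mm3). Groups: vehicle, test compound 50 mg/kg, reference drug 30 mg/kg; n = 5. Tumour volume (0.5 × a × b²) measured every three days and body weight followed. At the end of treatment, organs taken for H&E.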

STAT3 phosphorylation = experiment: Western blot of VEGF-induced phosphorylation in HUVECs; format: cell-based; conditions: 1.0 μM
Outline: (§2)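 HUVEC lysates made in RIPA buffer and protein measured by BCA. 100 μg protein run on 10% SDS-PAGE and transferred to nitrocellulose. Membranes blocked 2 h in TBST with 5% milk, then primary antibody overnight at 4 °C and secondary 1 h at room temperature. Bands detected by ECL.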

[7] = system: HepG2, Hepa3B2.1-7 and HCT116 cells; experiment: MTT and crystal violet; format: cell-based; conditions: MTT and crystal violet staining, time- and dose-dependent
Outline: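 MTT: cells (2–5 × 10^3 per well) attached 24 h, then given graded concentrations of test compound (in DMSO): 6 days for liver cancer lines, 3 days for HCT116, and various times. MTT (5 mg/mL) added for 4 h; formazan dissolved in DMSO and absorbance read at 570 nm. Colony assay: 1.5 × 10^3 cells per well treated 10 days, fixed in 4% PFA 20 min, stained with 0.5% crystal violet 10 min, counted. Three independent experiments.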

tumor tissues = experiment: Immunohistochemistry of xenograft tumor tissues; format: in vivo, Balb/c nude mice; conditions: vs controls
Outline: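 At the end of xenograft treatment, mice sacrificed under anaesthesia and tumours excised. Tumour sections stained by immunohistochemistry for Ki67 (proliferation) and CD31 (microvessels), plus TUNEL for apoptotic cells. Imaged at ×20.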

HUVECs [8] = experiment: Transwell invasion assay of HUVECs; format: cell-based; conditions: 1.25 μM, 24 h
Outline: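 HUVECs (4 × 10^4) in growth-factor-free ECM medium went into Matrigel-coated transwell upper chambers; the lower chamber held ECM with growth factors. Test compound (1.25 μM) or DMSO was added to the upper cells for 24 h. Non-invading cells were scraped off, and invaded cells were fixed in 4% paraformaldehyde, stained with crystal violet and photographed. Values are mean ± SD, n = 3.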

HUVECs [9] = experiment: HUVEC tube formation assay; format: cell-based; conditions: 3 μM, 6 h
Outline: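 Wells were pre-chilled, coated with Matrigel and polymerised at 37 °C for 1 h. HUVECs in ECM medium were seeded on the Matrigel at 2 × 10^4 cells/well together with test compound (3 μM). After 6 h, tube formation was observed by microscopy. Values are mean ± SD from three independent experiments.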

VEGFR1 = VEGFR1 (Homo sapiens, UniProt P17948); experiment: Kinase inhibition assay; format: biochemical
VEGFR1, sequence (P17948 27-1338): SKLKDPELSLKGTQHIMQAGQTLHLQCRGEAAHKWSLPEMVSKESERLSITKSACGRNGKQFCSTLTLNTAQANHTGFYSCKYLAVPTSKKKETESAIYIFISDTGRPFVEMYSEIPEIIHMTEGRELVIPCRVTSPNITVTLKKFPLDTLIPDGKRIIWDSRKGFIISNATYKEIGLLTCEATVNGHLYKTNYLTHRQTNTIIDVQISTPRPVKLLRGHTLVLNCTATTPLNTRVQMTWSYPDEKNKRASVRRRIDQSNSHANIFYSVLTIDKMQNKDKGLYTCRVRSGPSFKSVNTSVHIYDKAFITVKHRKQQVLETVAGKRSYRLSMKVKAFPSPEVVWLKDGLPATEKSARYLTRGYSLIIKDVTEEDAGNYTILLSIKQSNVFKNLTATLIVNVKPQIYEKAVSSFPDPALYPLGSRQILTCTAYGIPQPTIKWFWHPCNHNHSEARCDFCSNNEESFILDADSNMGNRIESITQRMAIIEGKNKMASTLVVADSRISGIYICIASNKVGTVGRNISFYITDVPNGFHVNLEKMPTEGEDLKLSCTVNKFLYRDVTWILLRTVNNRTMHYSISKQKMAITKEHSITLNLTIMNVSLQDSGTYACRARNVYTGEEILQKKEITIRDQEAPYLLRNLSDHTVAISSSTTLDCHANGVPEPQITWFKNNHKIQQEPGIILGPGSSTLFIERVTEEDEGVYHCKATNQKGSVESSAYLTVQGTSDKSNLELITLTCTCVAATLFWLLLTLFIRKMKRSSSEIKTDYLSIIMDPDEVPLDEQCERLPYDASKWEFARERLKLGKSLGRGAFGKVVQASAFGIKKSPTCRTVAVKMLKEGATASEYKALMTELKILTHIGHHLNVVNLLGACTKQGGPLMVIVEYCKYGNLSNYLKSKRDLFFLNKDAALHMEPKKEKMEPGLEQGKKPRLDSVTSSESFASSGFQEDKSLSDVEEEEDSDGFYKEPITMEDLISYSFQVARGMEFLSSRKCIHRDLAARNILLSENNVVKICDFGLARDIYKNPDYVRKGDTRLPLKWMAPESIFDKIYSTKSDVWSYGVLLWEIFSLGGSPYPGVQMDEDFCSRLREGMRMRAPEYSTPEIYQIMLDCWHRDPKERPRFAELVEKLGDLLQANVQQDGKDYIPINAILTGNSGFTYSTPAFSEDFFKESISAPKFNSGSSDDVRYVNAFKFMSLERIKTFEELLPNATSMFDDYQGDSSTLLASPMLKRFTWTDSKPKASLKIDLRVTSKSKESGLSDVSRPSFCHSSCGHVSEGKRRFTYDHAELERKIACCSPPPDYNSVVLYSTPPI
Outline: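 Kinase activity tested by a contract provider over a gradient of test-compound concentrations. IC50 derived by fitting the concentration–response data.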

VEGF165-induced HUVECs = experiment: EdU incorporation assay in HUVECs; format: cell-based
Outline: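 HUVECs were kept in medium with 10% FBS at 37 °C and 5% CO2, then plated at 1 × 10^4 cells/well in 96-well plates. Cells received a range of test-compound concentrations or solvent control and were stained with an EdU proliferation kit plus Hoechst 33342. Under a fluorescence microscope, the read-out was the ratio of EdU-positive to Hoechst-positive cells. Values are mean ± SD from three independent experiments.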

VEGFR2 phosphorylation = experiment: Western blot of VEGF-induced phosphorylation in HUVECs; format: cell-based; conditions: 3.3 μM
Outline: as §2

VEGFR3 = VEGFR3 (Homo sapiens, UniProt P35916); experiment: Kinase inhibition assay; format: biochemical
VEGFR3, sequence (P35916 25-1363): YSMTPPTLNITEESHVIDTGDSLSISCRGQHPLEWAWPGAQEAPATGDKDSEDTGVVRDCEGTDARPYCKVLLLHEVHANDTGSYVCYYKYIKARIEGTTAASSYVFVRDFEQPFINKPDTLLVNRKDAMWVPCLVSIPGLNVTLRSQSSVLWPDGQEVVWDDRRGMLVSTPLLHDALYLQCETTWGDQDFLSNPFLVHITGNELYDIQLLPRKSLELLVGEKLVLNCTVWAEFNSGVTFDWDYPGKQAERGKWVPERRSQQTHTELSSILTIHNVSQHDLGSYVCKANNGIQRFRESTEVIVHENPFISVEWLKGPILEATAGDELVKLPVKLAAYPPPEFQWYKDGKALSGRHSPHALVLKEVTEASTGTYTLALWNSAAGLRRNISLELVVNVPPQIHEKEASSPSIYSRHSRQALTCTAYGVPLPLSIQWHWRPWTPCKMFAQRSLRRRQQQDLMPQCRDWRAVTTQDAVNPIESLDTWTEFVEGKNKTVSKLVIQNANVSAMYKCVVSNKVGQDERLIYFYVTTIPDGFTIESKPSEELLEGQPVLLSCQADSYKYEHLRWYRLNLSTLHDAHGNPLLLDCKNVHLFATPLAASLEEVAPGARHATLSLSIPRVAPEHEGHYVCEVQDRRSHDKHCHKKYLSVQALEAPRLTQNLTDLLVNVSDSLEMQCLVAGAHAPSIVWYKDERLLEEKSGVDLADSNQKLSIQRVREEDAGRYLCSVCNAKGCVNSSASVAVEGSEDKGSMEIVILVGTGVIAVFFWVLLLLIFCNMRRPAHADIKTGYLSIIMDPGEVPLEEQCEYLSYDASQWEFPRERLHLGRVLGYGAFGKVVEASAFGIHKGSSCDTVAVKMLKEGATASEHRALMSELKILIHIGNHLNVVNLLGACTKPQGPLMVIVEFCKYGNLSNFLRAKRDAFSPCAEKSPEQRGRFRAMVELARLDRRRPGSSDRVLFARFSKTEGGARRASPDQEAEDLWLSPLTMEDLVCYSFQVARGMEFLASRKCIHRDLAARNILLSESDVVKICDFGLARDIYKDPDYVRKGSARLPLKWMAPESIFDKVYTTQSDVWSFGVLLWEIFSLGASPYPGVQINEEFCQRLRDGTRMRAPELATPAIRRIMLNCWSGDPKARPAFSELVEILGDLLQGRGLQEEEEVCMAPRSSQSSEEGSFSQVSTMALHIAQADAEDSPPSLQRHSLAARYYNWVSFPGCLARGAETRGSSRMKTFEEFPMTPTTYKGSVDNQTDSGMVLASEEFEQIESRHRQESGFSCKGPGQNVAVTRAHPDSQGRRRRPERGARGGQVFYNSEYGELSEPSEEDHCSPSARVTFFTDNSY
Outline: (§3)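 Run by an outside contract provider as part of a panel covering VEGFR1-3, FGFR1-4 and PDGFR. Test compound was tested across a gradient of concentrations, and IC50 was calculated from the resulting concentration-response data.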

ERK phosphorylation = experiment: Western blot of VEGF-induced phosphorylation in HUVECs; format: cell-based; conditions: 0.3 μM
Outline: as §2

HUVECs [10] = experiment: MTT assay in HUVECs; format: cell-based; conditions: Homo sapiens, HUVEC, 48 h
[11] = system: transgenic zebrafish embryos; experiment: Angiogenesis in flk:eGFP transgenic zebrafish; format: in vivo; conditions: 3 μM, 16 h
HUVECs [12] = experiment: Wound healing; format: cell-based; conditions: 1.25 μM, 24 h
Outline: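 HUVEC monolayers in 6-well plates were scratch-wounded, washed with PBS and treated with test compound (1.25 μM). Wounds were photographed under a microscope after 24 h. Values are mean ± SD from three independent experiments.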

VEGFR2 = VEGFR2 (Homo sapiens, UniProt P35968); experiment: Kinase inhibition assay; format: biochemical
VEGFR2, sequence (P35968 20-1356): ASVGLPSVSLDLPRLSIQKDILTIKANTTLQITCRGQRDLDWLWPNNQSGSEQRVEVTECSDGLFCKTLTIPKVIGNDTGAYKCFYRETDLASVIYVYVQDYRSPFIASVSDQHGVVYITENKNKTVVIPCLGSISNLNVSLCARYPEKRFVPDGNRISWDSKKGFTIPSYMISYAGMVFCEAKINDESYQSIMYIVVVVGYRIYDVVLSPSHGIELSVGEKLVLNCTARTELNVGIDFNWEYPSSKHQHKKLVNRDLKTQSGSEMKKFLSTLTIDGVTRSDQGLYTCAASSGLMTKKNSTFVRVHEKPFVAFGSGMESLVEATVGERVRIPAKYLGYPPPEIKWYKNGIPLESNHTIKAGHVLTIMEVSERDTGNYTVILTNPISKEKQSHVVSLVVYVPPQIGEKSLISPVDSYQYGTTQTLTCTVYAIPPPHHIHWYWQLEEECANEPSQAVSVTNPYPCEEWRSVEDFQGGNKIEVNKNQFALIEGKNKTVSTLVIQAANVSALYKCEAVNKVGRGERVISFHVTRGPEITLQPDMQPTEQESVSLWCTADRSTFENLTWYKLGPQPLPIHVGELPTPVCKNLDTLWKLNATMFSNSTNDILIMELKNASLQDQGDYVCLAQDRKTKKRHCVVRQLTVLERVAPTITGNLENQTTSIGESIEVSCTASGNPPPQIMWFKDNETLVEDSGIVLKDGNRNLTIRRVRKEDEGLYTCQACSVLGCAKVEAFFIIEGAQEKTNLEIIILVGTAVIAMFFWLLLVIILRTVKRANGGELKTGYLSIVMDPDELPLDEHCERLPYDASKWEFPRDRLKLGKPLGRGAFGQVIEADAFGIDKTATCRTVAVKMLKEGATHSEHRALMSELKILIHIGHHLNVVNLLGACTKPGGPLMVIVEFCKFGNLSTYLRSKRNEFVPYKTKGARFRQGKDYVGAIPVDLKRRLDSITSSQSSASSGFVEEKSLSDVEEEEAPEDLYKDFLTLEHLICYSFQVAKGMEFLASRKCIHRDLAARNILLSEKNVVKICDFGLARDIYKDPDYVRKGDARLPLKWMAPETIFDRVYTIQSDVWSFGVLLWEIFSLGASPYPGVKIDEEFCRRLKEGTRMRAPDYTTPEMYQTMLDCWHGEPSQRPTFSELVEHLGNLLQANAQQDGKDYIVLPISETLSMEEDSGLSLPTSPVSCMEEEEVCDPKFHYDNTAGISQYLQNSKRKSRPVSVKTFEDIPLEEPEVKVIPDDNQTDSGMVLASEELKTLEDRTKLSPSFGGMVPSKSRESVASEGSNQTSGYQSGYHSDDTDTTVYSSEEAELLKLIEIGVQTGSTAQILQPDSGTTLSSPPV
Outline: as §3

Compound: COC(=O)CC[C@H](NC(=O)[C@H](CC(=O)OC)NC(=O)OCc1ccccc1)C(=O)N[C@H](C(=O)N[C@@H](CC(=O)OC)C(=O)CF)C(C)C [Z-DEVD-FMK]
- effect on Lenvatinib-induced cell swelling / pyroptosis (HCT116 cells): abolished

Compound: CC(=O)N[C@@H](CS)C(=O)O [NAC]
- effect on Lenvatinib-induced cell swelling / pyroptosis (HCT116 cells): rescue Lenvatinib-induced pyroptosis

Compound: COc1cc2nccc(Oc3ccc(NC(=O)NC4CC4)c(Cl)c3)c2cc1C(N)=O [Lenvatinib, reference compound]
- body weight (HCT116 xenograft [1]; 5 mg/kg): lower body weights than ZLF-095-treated group
- tumor inhibitory rate (HCT116 xenograft [1]; 5 mg/kg oral once daily): 76.8%
- body weight (Hep3B2.1-7 xenograft; 30 mg/kg, day 15): sustained weight loss
- growth inhibition rate (Hep3B2.1-7 xenograft; 30 mg/kg): 78.1%
- IC50 (LO2 cells [2]): 14000 nM
- cell morphology (pyroptosis) (LO2 cells [3]): large bubbles bulging from the cell membrane
- levels of ALP (Sub-acute toxicity study; 40 mg/kg oral): notably increased
- levels of AST and ALT (Sub-acute toxicity study; 40 mg/kg oral): decreased
- liver images and H&E (Sub-acute toxicity study; 40 mg/kg oral): focal necrosis and significant inflammatory cell infiltration
- body weight (Sub-acute toxicity study; 40 mg/kg oral): obvious body weight loss
- deaths during the study (Sub-acute toxicity study; 40 mg/kg oral): 5/5
- intracellular ROS levels [4]: significantly increased
- cleaved-caspase3 / caspase3 activation [5]: obviously up‐regulated
- expression of N-GSDME [5]: obviously up‐regulated
- body weight (HCT116 xenograft [6]; medium-term (metaphase) HCT116 model, 5 mg/kg): lower body weights than ZLF-095-treated group
- tumor inhibitory rate (HCT116 xenograft [6]; 5 mg/kg oral once daily): 66.5%
- body weight / lethality (HepG2 xenograft; 30 mg/kg, after 16 days): marked loss of body weight led to death in mice

Compound: COCCOCCOc1cc2nccc(Oc3ccc(NC(=O)NC4CC4)c(Cl)c3)c2cc1C(N)=O [ZLF-095, 4-(3-chloro-4-(3-cyclopropylureido)phenoxy)-7-(2-(2-methoxyethoxy)ethoxy)qui noline-6-carboxamide]
- STAT3 phosphorylation (STAT3 phosphorylation): significantly inhibited
- proliferation of HepG2, Hepa3B2.1-7 and HCT116 cells [7]: significantly inhibited
- expression of Ki67 in tumor tissues (tumor tissues; immunohistochemistry): significantly decreased
- micro-vessel density of tumors (CD31) (tumor tissues): markedly decreased
- number of apoptotic cells in tumor tissues (TUNEL) (tumor tissues): increased
- tumor inhibitory rate (HCT116 xenograft [1]; 5 mg/kg oral once daily): 72.7%
- tumor inhibitory rate (HCT116 xenograft [1]; 15 mg/kg oral once daily): 83.9%
- invasion of HUVECs (transwell) (HUVECs [8]): significantly inhibited the invasion of HUVECs, similar to Lenvatinib
- growth inhibition rate (Hep3B2.1-7 xenograft; 30 mg/kg): 66.6%
- growth inhibition rate (Hep3B2.1-7 xenograft; 80 mg/kg): 81.5%
- gross abnormalities (Hep3B2.1-7 xenograft; dose levels up to 80 mg/kg): no gross abnormalities were observed
- cell morphology (pyroptosis) (LO2 cells [3]): no such change was seen
- liver images and H&E (Sub-acute toxicity study; 100 mg/kg oral): no visible abnormalities in the liver
- serum levels of BUN, CREA, GLB, UREAL, ALP, AST and ALT (Sub-acute toxicity study; 100 mg/kg oral): No aberrant serum levels
- deaths during the study (Sub-acute toxicity study; 100 mg/kg oral): none
- body weight (Sub-acute toxicity study; 100 mg/kg oral, vs vehicle): no significant changes in body weight
- capillary tube formation of HUVECs (HUVECs [9]): inhibited capillary tube formation of HUVECs
- IC50 (VEGFR1): 2 nM
- cell proliferation (EdU) (VEGF165-induced HUVECs): reduced cell proliferation in VEGF165-induced HUVECs in a dose-dependent manner
- phosphorylation of VEGFR2 induced by 50 ng/mL VEGF-165 (VEGFR2 phosphorylation): obviously suppressed
- IC50 (VEGFR3): 0.7 nM
- ERK phosphorylation (ERK phosphorylation): significantly inhibited
- cleaved-caspase3 / caspase3 activation [5]: increased caspase3 activation
- expression of N-GSDME [5]: had no effect
- IC50 (HUVECs [10]; read-out: IC50, viability of VEGF165-induced HUVECs): 1770 nM
- IC50 (HUVECs [10]; read-out: IC50, viability of untreated HUVECs): 10100 nM
- formation of intersegmental vessels (ISV) [11]: significantly suppressed the formation of intersegmental vessels (ISV), similar to Lenvatinib
- tumor inhibitory rate (HCT116 xenograft [6]; 5 mg/kg oral once daily): 60.7%
- tumor inhibitory rate (HCT116 xenograft [6]; 15 mg/kg oral once daily): 72.5%
- migration of HUVECs (wound healing) (HUVECs [12]): inhibited the migration of HUVECs slightly better than Lenvatinib
- IC50 (VEGFR2): 5 nM
- body weight (HepG2 xenograft; 50 mg/kg, 25 days): no influence on the weight
- suppression of cancer growth (HepG2 xenograft; 50 mg/kg, 25 days): 75.2%
